Measurements reported in ChEMBL document CHEMBL1146048, “Imidazo[1,2-a]pyrazin-8-ones, imidazo[1,2-d][1,2,4]triazin-8-ones and imidazo[2,1-f][1,2,4]triazin-8-ones as alpha2/alpha3 subtype selective GABA A agonists for the treatment of anxiety” (Bioorg Med Chem Lett, 2006).
Active and inactive are the calls of the source. The rule behind the calls is not given here.

How the values were obtained:
[1] = biological target: T1, GABA-A receptor; alpha-1/beta-3/gamma-2 (Homo sapiens, UniProt P14867+P18507+P28472); assay: Displacement of [3H]Ro-151788 from human recombinant GABA-Aalpha1 receptor plus beta3gamma2; assay type: protein-complex assay
T1 sequence (P14867 whole entry): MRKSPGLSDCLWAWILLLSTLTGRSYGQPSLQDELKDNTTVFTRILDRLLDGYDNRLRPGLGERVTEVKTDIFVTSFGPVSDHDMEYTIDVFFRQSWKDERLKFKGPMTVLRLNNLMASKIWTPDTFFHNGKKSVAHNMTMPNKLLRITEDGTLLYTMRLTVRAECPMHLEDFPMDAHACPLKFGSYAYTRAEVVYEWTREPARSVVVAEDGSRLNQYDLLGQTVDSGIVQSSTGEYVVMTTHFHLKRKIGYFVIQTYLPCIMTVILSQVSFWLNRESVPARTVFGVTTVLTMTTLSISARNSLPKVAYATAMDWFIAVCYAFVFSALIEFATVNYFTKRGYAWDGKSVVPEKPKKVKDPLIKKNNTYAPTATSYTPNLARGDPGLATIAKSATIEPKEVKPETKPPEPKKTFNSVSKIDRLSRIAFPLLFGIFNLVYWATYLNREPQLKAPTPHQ
T1 sequence (P18507 whole entry): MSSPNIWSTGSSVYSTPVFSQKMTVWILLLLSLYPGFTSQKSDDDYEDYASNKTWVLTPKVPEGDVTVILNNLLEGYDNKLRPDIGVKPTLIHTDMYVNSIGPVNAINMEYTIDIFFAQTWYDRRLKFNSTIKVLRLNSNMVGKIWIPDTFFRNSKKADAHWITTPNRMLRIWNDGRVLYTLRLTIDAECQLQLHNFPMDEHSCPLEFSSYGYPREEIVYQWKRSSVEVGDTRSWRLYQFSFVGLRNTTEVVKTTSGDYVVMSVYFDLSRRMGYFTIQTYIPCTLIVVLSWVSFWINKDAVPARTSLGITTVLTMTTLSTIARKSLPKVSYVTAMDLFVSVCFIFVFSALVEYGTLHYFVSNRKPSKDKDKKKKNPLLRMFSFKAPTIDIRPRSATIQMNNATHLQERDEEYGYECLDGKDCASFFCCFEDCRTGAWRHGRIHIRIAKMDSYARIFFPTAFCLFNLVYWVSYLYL
T1 sequence (P28472 whole entry): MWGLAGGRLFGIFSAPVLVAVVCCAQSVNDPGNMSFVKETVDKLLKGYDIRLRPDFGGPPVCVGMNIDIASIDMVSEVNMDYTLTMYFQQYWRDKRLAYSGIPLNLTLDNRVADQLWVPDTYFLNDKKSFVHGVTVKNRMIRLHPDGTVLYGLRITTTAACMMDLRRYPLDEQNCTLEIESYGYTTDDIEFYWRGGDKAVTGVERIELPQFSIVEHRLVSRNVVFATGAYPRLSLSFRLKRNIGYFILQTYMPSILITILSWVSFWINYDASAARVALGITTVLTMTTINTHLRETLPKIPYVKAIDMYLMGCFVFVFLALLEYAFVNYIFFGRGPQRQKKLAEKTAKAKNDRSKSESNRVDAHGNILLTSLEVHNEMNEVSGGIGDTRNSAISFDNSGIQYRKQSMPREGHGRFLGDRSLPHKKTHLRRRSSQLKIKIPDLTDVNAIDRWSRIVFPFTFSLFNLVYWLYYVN
Summary of the method: (§1)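 Stably expressed human recombinant αxβ3γ2 GABAA receptors (x = 1, 3 or 5), benzodiazepine site. Competition against 1.8 nM [3H]Ro15-1788. IC50 for inhibition of binding converted to Ki by Cheng–Prusoff. Mean of 3–6 determinations.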

[2] = biological target: T2, GABA-A receptor; alpha-5/beta-3/gamma-2 (Homo sapiens, UniProt P18507+P28472+P31644); assay: Displacement of [3H]Ro-151788 from human recombinant GABA-Aalpha5 receptor plus beta3gamma2; assay type: protein-complex assay; summary of the method: as §1
T2 sequence (P18507 whole entry): T1 sequence (P18507 whole entry)
T2 sequence (P28472 whole entry): T1 sequence (P28472 whole entry)
T2 sequence (P31644 whole entry): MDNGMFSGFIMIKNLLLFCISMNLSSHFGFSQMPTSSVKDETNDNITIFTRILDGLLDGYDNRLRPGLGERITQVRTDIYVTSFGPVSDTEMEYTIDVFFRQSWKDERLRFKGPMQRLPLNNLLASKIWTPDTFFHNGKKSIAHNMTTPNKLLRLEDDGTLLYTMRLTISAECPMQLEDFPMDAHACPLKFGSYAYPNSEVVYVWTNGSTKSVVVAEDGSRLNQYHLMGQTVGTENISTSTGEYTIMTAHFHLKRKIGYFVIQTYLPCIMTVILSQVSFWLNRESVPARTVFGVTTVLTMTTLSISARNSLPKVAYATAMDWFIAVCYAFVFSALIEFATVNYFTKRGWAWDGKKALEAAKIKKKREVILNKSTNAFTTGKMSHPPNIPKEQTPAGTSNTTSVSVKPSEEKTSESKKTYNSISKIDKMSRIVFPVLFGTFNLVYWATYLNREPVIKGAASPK

[3] = biological target: T3, GABA-A receptor; alpha-3/beta-3/gamma-2 (Homo sapiens, UniProt P18507+P28472+P34903); assay: Displacement of [3H]Ro-151788 from human recombinant GABA-Aalpha3 receptor plus beta3gamma2; assay type: protein-complex assay; summary of the method: as §1
T3 sequence (P18507 whole entry): T1 sequence (P18507 whole entry)
T3 sequence (P28472 whole entry): T1 sequence (P28472 whole entry)
T3 sequence (P34903 whole entry): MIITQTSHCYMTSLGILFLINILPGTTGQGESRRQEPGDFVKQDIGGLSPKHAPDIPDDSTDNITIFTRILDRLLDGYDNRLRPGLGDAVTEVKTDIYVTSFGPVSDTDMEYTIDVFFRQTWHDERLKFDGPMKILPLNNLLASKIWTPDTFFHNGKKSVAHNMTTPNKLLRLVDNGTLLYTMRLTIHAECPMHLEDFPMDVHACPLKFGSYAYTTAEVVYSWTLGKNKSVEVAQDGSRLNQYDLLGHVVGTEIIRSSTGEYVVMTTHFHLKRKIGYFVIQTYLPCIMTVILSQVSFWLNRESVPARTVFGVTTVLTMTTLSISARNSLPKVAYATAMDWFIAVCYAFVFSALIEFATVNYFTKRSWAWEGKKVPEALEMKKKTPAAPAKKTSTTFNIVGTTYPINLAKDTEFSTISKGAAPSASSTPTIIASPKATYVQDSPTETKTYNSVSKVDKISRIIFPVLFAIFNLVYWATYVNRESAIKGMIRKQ

[4] = biological target: GABA-A receptor; alpha-1/beta-3/gamma-2 (Homo sapiens) (UniProt P14867+P18507+P28472); assay: Efficacy against human recombinant GABA-Aalpha1 receptor plus beta-3-gamma-2 expressed in L(tk-) cells by whole cell patch clamp method; assay type: functional, cell-based
Summary of the method: (§2)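 Whole-cell patch clamp on L(tk-) cells stably expressing α1β3γ2 or α3β3γ2 GABAA receptors. Test compound modulation of current evoked by a sub-maximal (EC20) GABA concentration. Means of at least seven independent experiments.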

[5] = biological target: GABA-A receptor; alpha-3/beta-3/gamma-2 (Homo sapiens) (UniProt P18507+P28472+P34903); assay: Efficacy against human recombinant GABA-Aalpha3 receptor plus beta-3-gamma-2 expressed in L(tk-) cells by whole cell patch clamp method; assay type: functional, cell-based; summary of the method: as §2
[6] = biological target: GABA-A receptor; alpha-5/beta-3/gamma-2 (Homo sapiens) (UniProt P18507+P28472+P31644); assay: Efficacy against human recombinant GABA-Aalpha5 receptor plus beta-3-gamma-2 expressed in L(tk-) cells by whole cell patch clamp method; assay type: functional, cell-based
Summary of the method: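 Human α5β3γ2 GABA-A receptors stably expressed in L(tk-) cells; whole-cell patch clamp recording. Test compound applied against the current evoked by a sub-maximal GABA concentration (EC20), and efficacy expressed as the change in that current. Values are means of at least seven independent experiments.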

[7] = Bioavailability in rat; assay type: ADME, organism-based; conditions: in vivo
[8] = Plasma clearance in rat; assay type: ADME, organism-based
[9] = Half life in rat; assay type: ADME, organism-based; conditions: in vivo
[10] = biological target: T4, GABA-A receptor; anion channel (Rattus norvegicus) (UniProt O09028+P15431+P18506+P18508+P19969+P20236+P23574+P23576+P28471+P28473+P30191+P62813+P63079+P63138+Q91ZM7+Q9ES14); assay: Displacement of [3H]Ro-151788 from GABA-Aalpha receptor in rat po; assay type: functional
Rattus norvegicus [11] = assay: Anxiolytic activity in rat elevated plus maze assay at 3 mg/kg, po; assay type: functional, organism-based; design: dose 3 mg/kg
[12] = biological target: T4, GABA-A receptor; anion channel (Rattus norvegicus); assay: Receptor occupancy at BZ site of GABA-Aalpha receptor in rat at 3 mg/kg, po; assay type: functional, organism-based; design: dose 3 mg/kg
Rattus norvegicus [13] = assay: Activity in rat beam walking assay at 100 mg/kg, po; assay type: functional, organism-based; design: dose 100 mg/kg

SMILES: CC(C)(O)c1ccn2c(-c3ccc(F)c(-c4cccnc4)c3)cnc2n1
- Ki [1]: 1.4 nM
- Ki [2]: 0.52 nM

SMILES: Cn1ncn2c(-c3ccc(F)c(-c4ccc(F)cc4C#N)c3)cnc2c1=O
- Ki [1]: 6.5 nM
- Ki [3]: 4.7 nM
- Ki [2]: 2.3 nM
- Efficacy [4]: -9%
- Efficacy [5]: 1%

SMILES: Cn1cnn2c(-c3ccc(F)c(-c4ccc(F)cc4C#N)c3)cnc2c1=O
- Ki [1]: 2.5 nM
- Ki [3]: 4.6 nM
- Ki [2]: 4.8 nM
- Efficacy [4]: -46%

SMILES: CCn1ccn2c(-c3ccc(F)c(-c4ccc(F)cc4C#N)c3)cnc2c1=O
- Ki [1]: 0.28 nM
- Ki [3]: 0.9 nM
- Ki [2]: 0.15 nM
- Efficacy [4]: -8%
- Efficacy [5]: 43%
- Efficacy [6]: -4%
- bioavailability [7]: 38%
- clearance [8]: 17 mL/min/kg
- half-life [9]: 5 h
- ID50 [10]: 0.7 mg/kg
- Activity (Rattus norvegicus [11]): Active
- Activity [12]: 86%
- Activity (Rattus norvegicus [13]): inactive

SMILES: CC(C)(O)c1cnn2c(-c3ccc(F)c(-c4c(F)cccc4C#N)c3)cnc2n1
- Ki [1]: 0.6 nM
- Ki [3]: 1.5 nM
- Ki [2]: 0.9 nM
- Efficacy [4]: 4%
- Efficacy [5]: 65%
- Efficacy [6]: 44%

SMILES: CCn1ncn2c(-c3ccc(F)c(-c4ccc(F)cc4C#N)c3)cnc2c1=O
- Ki [1]: 2.4 nM
- Ki [3]: 3.4 nM
- Ki [2]: 0.95 nM
- Efficacy [4]: -19%
- Efficacy [5]: -7%

SMILES: Cn1ccn2c(-c3ccc(F)c(-c4ccc(F)cc4C#N)c3)cnc2c1=O
- Ki [1]: 0.7 nM
- Ki [3]: 1.9 nM
- Ki [2]: 0.39 nM
- Efficacy [4]: -27%
- Efficacy [5]: 44%

SMILES: Cn1ccn2c(-c3ccc(F)c(-c4c(F)cccc4C#N)c3)cnc2c1=O
- Ki [1]: 0.16 nM
- Ki [3]: 0.59 nM
- Ki [2]: 0.19 nM
- Efficacy [4]: 3%
- Efficacy [5]: 28%

SMILES: Cn1ccn2c(-c3ccc(F)c(-c4ccccc4C#N)c3)cnc2c1=O
- Ki [1]: 0.53 nM
- Ki [3]: 0.7 nM
- Ki [2]: 0.1 nM
- Efficacy [4]: 27%
- Efficacy [5]: 51%
